MIC data for four compounds are collected here from ChEMBL document CHEMBL2331076, “Pyridone alkaloids from a marine-derived fungus, Stagonosporopsis cucurbitacearum, and their activities against azole-resistant Candida albicans” (2013).

Format in all cases: functional
In test [1] the test system is Candida albicans. Briefly: Antifungal activity against azole-sensitive Candida albicans J1-97 by CLSI M27-A2 microdilution method. The procedure, abridged: (§1)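 Broth microdilution per CLSI M27-A2, run in triplicate. Panel: azole-resistant C. albicans J2-36 (resistant to fluconazole, itraconazole, voriconazole), azole-sensitive C. albicans J1-97, C. glabrata J-92, Cryptococcus neoformans MPU-B. Quality control was run on each testing day with reference strains, including C. albicans ATCC 90028.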

Another test relates to Cryptococcus neoformans. Kind of test: Antifungal activity against Cryptococcus neoformans MPU-B by CLSI M27-A2 microdilution method. The procedure, abridged: as §1
A further test has as its system Nakaseomyces glabratus. Kind of test: Antifungal activity against Candida glabrata J 92 by CLSI M27-A2 microdilution method. The procedure, abridged: as §1
The test system of test [2] is Candida albicans. Briefly: Antifungal activity against azole-resistant Candida albicans J2-36 by CLSI M27-A2 microdilution method.

Converted amounts (≈) assume the structure as drawn.

For orientation: MIC means the lowest concentration that inhibits growth of the organism. A low value points to greater potency.

Consider `C[C@@H]1CC[C@H]2[C@H](C(=O)c3c(O)c(C4(O)C=CC(=O)CC4)c[nH]c3=O)[C@H](C)C=C[C@@H]2C1` (stereo partly specified) [DIDYMELLAMIDE C], for which the MIC in the test on Candida albicans [1], against Cryptococcus neoformans, in the test on Nakaseomyces glabratus and against Candida albicans [2] was greater than 25 µg/mL in each case.

As for `C[C@@H]1CC[C@H]2[C@H](C(=O)c3c(O)c(-c4ccc(O)cc4)c[nH]c3=O)[C@H](C)C=C[C@@H]2C1` [DIDYMELLAMIDE B], the MIC was greater than 25 µg/mL against Candida albicans [1], 6.3 µg/mL (≈ 16 µM) in the test with Cryptococcus neoformans, greater than 25 µg/mL in the test on Nakaseomyces glabratus and greater than 25 µg/mL against Candida albicans [2].

`C[C@@H]1CC[C@H]2[C@H](C(=O)c3c(O)c([C@]4(O)CCC(=O)[C@@H]5O[C@@H]54)cn(O)c3=O)[C@H](C)C=C[C@@H]2C1` [DIDYMELLAMIDE A]: the MIC was 3.1 µg/mL (≈ 6.99 µM) against Candida albicans [1], 1.6 µg/mL (≈ 3.61 µM) with Cryptococcus neoformans, 3.1 µg/mL (≈ 6.99 µM) against Nakaseomyces glabratus and 3.1 µg/mL (≈ 6.99 µM) in the test with Candida albicans [2].

Turning to `C[C@@H]1CC[C@H]2[C@H](C(=O)c3c(O)c(C4(O)CCC(=O)CC4O)c[nH]c3=O)[C@H](C)C=C[C@@H]2C1` (stereo partly specified) [DIDYMELLAMIDE D], the minimum inhibitory concentration (MIC) in the test with Candida albicans [1], with Cryptococcus neoformans, in the test with Nakaseomyces glabratus and with Candida albicans [2] was greater than 25 µg/mL each time.
